Measurements pooled from the literature.
Lines come from different studies, so protocols differ.
Target: Eukaryotic elongation factor 2 kinase (EEF2K, Homo sapiens, UniProt O00418)

SMILES	observed	mode	technique	cells	tested at	endpoint	result
N#CC1c2c([nH]c3c(Cl)c(Cl)ccc23)C(=O)NC12CCCCC2 (racemic)	thermal stability	–	DSF	–	10 µM	ΔTm	-0.1 °C
CCN1CCN(Cc2ccc(NC(=O)c3ccc(C)c(/C=C/c4cnc5[nH]ccc5c4OC)c3)cc2C(F)(F)F)CC1	target engagement in cells	inhibitor	chemoproteomics	A-375	0.5 µM	inhibition	-21.7%
CN1CC(Oc2cnc(C#N)cc2-c2ccn3nc(NC(=O)C4CC4)cc3c2)C1	enzyme activity	inhibitor	–	–	1 µM	inhibition	9%
CCN(CC)CCNC(=O)c1c(C)[nH]c(/C=C2\C(=O)Nc3ccc(F)cc32)c1C	enzyme activity	inhibitor	–	–	10 µM	inhibition	-4%
FC(F)c1nc2ccccc2n1-c1nc(N2CCOCC2)nc(N2CCOCC2)n1	enzyme activity	inhibitor	–	–	10 µM	remaining activity	96%
COc1cc2ncnc(Nc3ccc(Oc4ccccc4)c(C)c3C)c2cc1OC	enzyme activity	inhibitor	–	–	1 µM	inhibition	1%
Nc1nc(NC2CCCCC2)sc1C(=O)c1ccccc1	enzyme activity	inhibitor	–	–	10 µM	remaining activity	89%
CCN1CCN(Cc2ccc(NC(=O)c3ccc(C)c(Oc4ccnc5[nH]ccc45)c3)cc2C(F)(F)F)CC1	target engagement in cells	inhibitor	chemoproteomics	A-375	0.5 µM	inhibition	0.084%
COc1cc(Nc2cnc(C#N)c(O[C@H](C)CN(C)C)n2)ncc1-c1cnn(C)c1	enzyme activity	inhibitor	radiometric	–	1 µM	remaining activity	94%
CC(C)c1ccc(NC(=O)c2cccs2)c(-c2nc3ccccc3[nH]c2=O)c1	enzyme activity	inhibitor	–	–	1 µM	activity vs control	113%
CCN(CC)c1ccc(C2=NNC(=O)CC2C)cc1[N+](=O)[O-] (centres unmarked)	enzyme activity	inhibitor	–	–	10 µM	remaining activity	95%
CC/C(=N\NC(=O)NCc1cccc(O)c1)c1ccc(O)c(C)c1O	enzyme activity	inhibitor	–	–	0.1 µM	inhibition	1.1%
Oc1cccc(-c2nc(N3CCOCC3)c3oc4ncccc4c3n2)c1	enzyme activity	inhibitor	–	–	10 µM	remaining activity	99%
Cn1c2c(c3ccccc31)C(C#N)C(C)(C)NC2=O (centres unmarked)	thermal stability	–	DSF	–	10 µM	ΔTm	0 °C
CC(C)(C)c1nc2c(s1)c1nc(N)ncc1c1ccc(NS(=O)(=O)c3c(F)cccc3F)c(F)c12	enzyme activity	inhibitor	radiometric	–	1 µM	remaining activity	88%
CCCS(=O)(=O)Nc1ccc(F)c(C(=O)c2c[nH]c3ncc(-c4ccc(Cl)cc4)cc23)c1F	enzyme activity	inhibitor	–	–	1 µM	inhibition	< 10%
CC1(C)NC(=O)c2[nH]c3c(Cl)c(Cl)ccc3c2C1C#N (centres unmarked)	thermal stability	–	DSF	–	10 µM	ΔTm	-0.3 °C
Cc1ccc(Nc2nccc(N(C)c3ccc4c(C)n(C)nc4c3)n2)cc1S(N)(=O)=O	enzyme activity	inhibitor	–	–	10 µM	inhibition	-10%
FC(F)(F)Oc1cccc(-c2cnc3ccc(-c4ccncc4)nn23)c1	enzyme activity	inhibitor	radiometric	–	1 µM	activity vs control	99%
Cn1c2c(c3ccc(Cl)c(Cl)c31)C(C#N)C1(CCOCC1)NC2=O (centres unmarked)	thermal stability	–	DSF	–	10 µM	ΔTm	-0.2 °C
CC(C)(C)C(=O)c1sc(NC2CCCCC2)nc1N	enzyme activity	inhibitor	–	–	10 µM	remaining activity	111%
Cn1c2c(c3ccc(Cl)c(Cl)c31)C(C#N)C1(CCNCC1)NC2=O (racemic)	thermal stability	–	DSF	–	10 µM	ΔTm	0 °C
CNC(=O)c1cc(Oc2ccc(NC(=O)Nc3ccc(Cl)c(C(F)(F)F)c3)cc2)ccn1	enzyme activity	inhibitor	–	–	10 µM	inhibition	-8%
